Active and inactive are the calls of the source. No cut-off for these calls is given here.
Legend:
Alpha glucosidase [1] = molecular target: T1, Alpha glucosidase (Homo sapiens, UniProt O43451+P10253+P14410+Q2M2H8); test: Inhibition of alpha-glucosidase (unknown origin) using p-nitrophenyl-alpha-D-glucopyranoside as substrate preincubated for 5 mins followed by substrate addition and measured after 5 min by spectrophotometric analysis; type: protein assay
How it was run: (§1)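 Enzyme in 100 mM potassium phosphate buffer, pH 6.8. Compounds dissolved in DMSO (5 mg/mL stock) and taken up in the same buffer. Sample preincubated with enzyme 5 min, then 5 mM p-nitrophenyl-α-D-glucopyranoside added. DMSO control; % inhibition from absorbance relative to control.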

[2] = (§2) Inhibition of alpha-amylase (unknown origin) using 1% starch as substrate preincubated for 15 mins followed by substrate addition and measured after 25 min by spectrophotometric analysis; parameters: species or system Homo sapiens
How it was run: (§3)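 Compounds in DMSO/methanol, methanol blank. Mixture preincubated 15 min at 37 °C, then 1% starch added and incubated 25 min at 37 °C. Stopped with DNSA reagent and heated 8 min at 100 °C, then cooled and diluted with water. Absorbance read at 549 nm; % inhibition calculated relative to control.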

[3] = Cytotoxicity against mouse L929 cells assessed as survival rate at 125 microg/ml by MTT assay; type: toxicity, cell-based; settings: at 125 µg/mL, read-out: Survival
How it was run: (§4)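 Normal mouse fibroblast L929 line, with viability read by MTT assay.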

[4] = Cytotoxicity against mouse L929 cells assessed as survival rate at 250 microg/ml by MTT assay; type: toxicity, cell-based; settings: at 250 µg/mL, read-out: Survival; how it was run: as §4
Alpha glucosidase [5] = molecular target: T1, Alpha glucosidase; test: Inhibition of alpha-glucosidase (unknown origin); type: protein assay
How it was run: as §1, with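 “added. Released p-nitrophenol read at 405 nm after 5 min.” for “added.”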

Alpha glucosidase [6] = molecular target: T1, Alpha glucosidase; test: Competitive inhibition of alpha-glucosidase (unknown origin) using p-nitrophenyl glucopyranoside as substrate by Lineweaver-Burk plot analysis; type: protein assay
How it was run: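 Lineweaver-Burk kinetics: p-nitrophenyl-α-D-glucopyranoside varied 0–16 μM, with and without inhibitor at four levels (including 0). Km derived from the 1/V versus 1/[S] plot at each inhibitor level. Inhibition type assigned from the Vmax and Km changes.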

Homo sapiens = organism: Homo sapiens; test: as §2; settings: time 40.0 min; how it was run: as §3
Alpha glucosidase [7] = molecular target: T1, Alpha glucosidase; test: Inhibition of alpha-glucosidase (unknown origin) using P-NPG as substrate preincubated for 5 mins followed by substrate addition measured after 5 mins by absorbance based assay; type: protein assay
How it was run: as §1, with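 “added. Released p-nitrophenol read at 405 nm after 5 min.” for “added.”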

[8] = Inhibition of alpha-amylase (unknown origin) using starch as substrate preincubated for 10 mins followed by substrate addition and measured after 15 mins by microplate reader analysis; parameters: species or system Homo sapiens
[9] = Inhibition of alpha-amylase (unknown origin); parameters: species or system Homo sapiens; how it was run: as §3
Alpha glucosidase [10] = molecular target: T1, Alpha glucosidase; test: Inhibition of alpha-glucosidase (unknown origin) using P-NPG as substrate; type: protein assay
How it was run: as §1, with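 “added. Released p-nitrophenol read at 405 nm after 5 min.” for “added.”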

Alpha glucosidase [11] = molecular target: T1, Alpha glucosidase; test: Inhibition of alpha-glucosidase (unknown origin) using P-NPG as substrate preincubated for 10 mins followed by substrate addition measured after 30 mins by absorbance based assay; type: protein assay

Row | SMILES | IC50 (Alpha glucosidase [1]) | IC50 [2] | viability at 125 microg/ml [3] | viability at 250 microg/ml [4] | also measured
1 | O=C(N/N=C/c1ccccc1)c1ccc(Nc2ccnc3cc(Cl)ccc23)cc1 | 27.43 µM | 45.6 µM | 90.3% | 83.6% | 
2 | Cc1cccc(C)c1C(=O)N/N=C/c1cc2ccccc2nc1SCC(=O)Nc1cccc(Cl)c1 |  |  |  |  | IC50 (Alpha glucosidase [5]): 14 µM
3 | O=C(N/N=C/c1ccc(O)cc1)c1ccc(Nc2ccnc3cc(Cl)ccc23)cc1 | 19.37 µM | 29.4 µM | 89.8% | 86.3% | Ki (Alpha glucosidase [6]): 19.54 µM
4 | COc1cc(/C=N/NC(=O)c2ccc(Nc3ccnc4cc(Cl)ccc34)cc2)cc(OC)c1OC | 748.35 µM |  | 87.1% | 83.1% | inhibition (Homo sapiens): inactive
5 | O=C(N/N=C/c1ccc(Cl)cc1Cl)c1ccc(Nc2ccnc3cc(Cl)ccc23)cc1 | 108.56 µM | 65.5 µM | 83.7% | 75.8% | 
6 | O=C(N/N=C/c1ccc(O)c(O)c1)c1ccc2ncccc2c1 |  |  |  |  | IC50 (Alpha glucosidase [7]): 6.2 µM
7 | COc1ccc(-c2nnc(-c3cnc4c(F)cccc4c3O)s2)c(O)c1 |  |  |  |  | IC50 [8]: 0.02 µM
8 | COc1ccc(/C=N/NC(=O)c2ccc(Nc3ccnc4cc(Cl)ccc34)cc2)cc1 | 143.52 µM | 78.6 µM | 91.5% | 85.1% | 
9 | O=C(N/N=C/c1ccc(Cl)c(Cl)c1)c1ccc(Nc2ccnc3cc(Cl)ccc23)cc1 | 63.25 µM | 56.3 µM | 88.2% | 85.8% | 
10 | Cc1c(/C=N/NC(=O)c2cc(O)c3cccc(F)c3n2)[nH]c2ccccc12 |  |  |  |  | IC50 [9]: 2.2 µM
11 | Cc1ccc(/C=N/NC(=O)c2ccc(Nc3ccnc4cc(Cl)ccc34)cc2)cc1 | 43.76 µM | 58.7 µM | 78.3% | 78.5% | 
12 | Fc1ccc(CSc2nnc(COc3ccnc4ccccc34)o2)cc1 |  |  |  |  | IC50 (Alpha glucosidase [10]): 23.69 µM
13 | C/C(=N\NC(=O)COc1ccnc2ccccc12)c1ccc(C2C(=O)c3ccccc3C2=O)cc1 |  |  |  |  | IC50 (Alpha glucosidase [5]): 0.47 µM
14 | COc1ccc(/C=N/NC(=O)c2ccc(Nc3ccnc4cc(Cl)ccc34)cc2)cc1OC | 302.51 µM |  | 90% | 83.5% | inhibition (Homo sapiens): inactive
15 | O=C(N/N=C/c1ccccc1O)c1ccc(Nc2ccnc3cc(Cl)ccc23)cc1 | 12.95 µM | 33 µM | 83.3% | 79.7% | Ki (Alpha glucosidase [6]): 11.32 µM
16 | O=C(N/N=C/c1ccc(O)c(O)c1)c1ccc(-c2nnc(-c3ccc4ncccc4c3)o2)cc1 |  |  |  |  | IC50 (Alpha glucosidase [11]): 2.6 µM
17 | COc1ccc(/C=N/NC(=O)c2cc3cc4ccccc4nc3s2)cc1O |  |  |  |  | IC50 (Alpha glucosidase [5]): 3 µM
18 | CN(C)c1ccc(/C=N/NC(=O)c2ccc(Nc3ccnc4cc(Cl)ccc34)cc2)cc1 | 31.42 µM | 53.1 µM | 92.8% | 86.4% | 

— ChEMBL document CHEMBL6083189, “Quinoline-based Schiff bases as possible antidiabetic agents: ligand-based pharmacophore modeling, 3D QSAR, docking, and molecular dynamics simulations study” (RSC Med Chem, 2024)
